In ChEMBL document CHEMBL1687761 (2010):
≈ marks a conversion by molar mass, not a printed value.

Experiments:
Assay type in all cases: functional
[1] = test system: Escherichia coli; assay: Antimicrobial activity against Escherichia coli XL1-Blue harboring pLBII-VIM-2 plasmid expressing VIM-2 W87A mutant beta-lactamase by broth microdilution method
How it was run: (§1)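 Isogenic E. coli XL-1 strains carried pLBII-VIM-2 encoding wild-type or mutant VIM-2, or the empty pBC-SK vector. β-Lactam MICs were determined by CLSI broth microdilution in cation-adjusted Mueller-Hinton broth.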

[2] = test system: Escherichia coli; assay: Antimicrobial activity against Escherichia coli XL1-Blue harboring pLBII-VIM-2 plasmid expressing VIM-2 A64W mutant beta-lactamase by broth microdilution method; how it was run: as §1
[3] = test system: Escherichia coli; assay: Antimicrobial activity against Escherichia coli XL1-Blue harboring pLBII-VIM-2 plasmid expressing VIM-2 beta-lactamase by broth microdilution method; how it was run: as §1
[4] = test system: Escherichia coli; assay: Antimicrobial activity against Escherichia coli XL1-Blue harboring pBC-SK plasmid by broth microdilution method; how it was run: as §1
[5] = test system: Escherichia coli; assay: Antimicrobial activity against Escherichia coli XL1-Blue harboring pLBII-VIM-2 plasmid expressing VIM-2 W87F mutant beta-lactamase by broth microdilution method; how it was run: as §1
[6] = test system: Escherichia coli; assay: Antimicrobial activity against Escherichia coli XL1-Blue VIM-2 W87P mutant beta-lactamase by broth microdilution method
[7] = test system: Escherichia coli; assay: Antimicrobial activity against Escherichia coli XL1-Blue VIM-2 W87S mutant beta-lactamase by broth microdilution method
[8] = test system: Escherichia coli; assay: Antimicrobial activity against Escherichia coli XL1-Blue VIM-2 F61V mutant beta-lactamase by broth microdilution method
[9] = test system: Escherichia coli; assay: Antimicrobial activity against Escherichia coli XL1-Blue VIM-2 F61R mutant beta-lactamase by broth microdilution method
[10] = test system: Escherichia coli; assay: Antimicrobial activity against Escherichia coli XL1-Blue VIM-2 F61T mutant beta-lactamase by broth microdilution method
[11] = test system: Escherichia coli; assay: Antimicrobial activity against Escherichia coli XL1-Blue VIM-2 F61P mutant beta-lactamase by broth microdilution method
[12] = test system: Escherichia coli; assay: Antimicrobial activity against Escherichia coli XL1-Blue VIM-2 W87K mutant beta-lactamase by broth microdilution method
[13] = test system: Escherichia coli; assay: Antimicrobial activity against Escherichia coli XL1-Blue VIM-2 F61W mutant beta-lactamase by broth microdilution method
[14] = test system: Escherichia coli; assay: Antimicrobial activity against Escherichia coli XL1-Blue VIM-2 F61L mutant beta-lactamase by broth microdilution method
[15] = test system: Escherichia coli; assay: Antimicrobial activity against Escherichia coli XL1-Blue VIM-2 F61K mutant beta-lactamase by broth microdilution method
[16] = test system: Escherichia coli; assay: Antimicrobial activity against Escherichia coli XL1-Blue VIM-2 W87G mutant beta-lactamase by broth microdilution method
[17] = test system: Escherichia coli; assay: Antimicrobial activity against Escherichia coli XL1-Blue VIM-2 F61A mutant beta-lactamase by broth microdilution method
[18] = test system: Escherichia coli; assay: Antimicrobial activity against Escherichia coli XL1-Blue VIM-2 W87T mutant beta-lactamase by broth microdilution method
[19] = test system: Escherichia coli; assay: Antimicrobial activity against Escherichia coli XL1-Blue VIM-2 W87A mutant beta-lactamase by broth microdilution method
[20] = test system: Escherichia coli; assay: Antimicrobial activity against Escherichia coli XL1-Blue VIM-2 W87I mutant beta-lactamase by broth microdilution method
[21] = test system: Escherichia coli; assay: Antimicrobial activity against Escherichia coli XL1-Blue VIM-2 W87L mutant beta-lactamase by broth microdilution method
[22] = test system: Escherichia coli; assay: Antimicrobial activity against Escherichia coli XL1-Blue VIM-2 F61Y mutant beta-lactamase by broth microdilution method
[23] = test system: Escherichia coli; assay: Antimicrobial activity against Escherichia coli XL1-Blue VIM-2 W87R mutant beta-lactamase by broth microdilution method
[24] = test system: Escherichia coli; assay: Antimicrobial activity against Escherichia coli XL1-Blue VIM-2 F61S mutant beta-lactamase by broth microdilution method
[25] = test system: Escherichia coli; assay: Antimicrobial activity against Escherichia coli XL1-Blue VIM-2 W87V mutant beta-lactamase by broth microdilution method
[26] = test system: Escherichia coli; assay: Antimicrobial activity against Escherichia coli XL1-Blue VIM-2 W87Y mutant beta-lactamase by broth microdilution method
[27] = test system: Escherichia coli; assay: Antimicrobial activity against Escherichia coli XL1-Blue VIM-2 F61C mutant beta-lactamase by broth microdilution method
[28] = test system: Escherichia coli; assay: Antimicrobial activity against Escherichia coli XL1-Blue VIM-2 W87N mutant beta-lactamase by broth microdilution method
[29] = test system: Escherichia coli; assay: Antimicrobial activity against Escherichia coli XL1-Blue VIM-2 W87F mutant beta-lactamase by broth microdilution method
[30] = test system: Escherichia coli; assay: Antimicrobial activity against Escherichia coli XL1-Blue VIM-2 F61G mutant beta-lactamase by broth microdilution method
[31] = test system: Escherichia coli; assay: Antimicrobial activity against Escherichia coli XL1-Blue VIM-2 F61N mutant beta-lactamase by broth microdilution method
[32] = test system: Escherichia coli; assay: Antimicrobial activity against Escherichia coli XL1-Blue VIM-2 F61I mutant beta-lactamase by broth microdilution method
[33] = test system: Escherichia coli; assay: Antimicrobial activity against Escherichia coli XL1-Blue VIM-2 F61H mutant beta-lactamase by broth microdilution method
[34] = test system: Escherichia coli; assay: Antimicrobial activity against Escherichia coli XL1-Blue VIM-2 W87Q mutant beta-lactamase by broth microdilution method
[35] = test system: Escherichia coli; assay: Antimicrobial activity against Escherichia coli XL1-Blue VIM-2 W87M mutant beta-lactamase by broth microdilution method

## CO/N=C(\C(=O)N[C@@H]1C(=O)N2C(C(=O)[O-])=C(C[N+]3(C)CCCC3)CS[C@H]12)c1csc(N)n1
[1]
  MIC: 0.12 µg/mL (≈ 0.25 µM)
[2]
  MIC: 0.5 µg/mL (≈ 1.04 µM)
[3]
  MIC: 0.5 µg/mL (≈ 1.04 µM)

## C[C@@H](O)[C@H]1C(=O)N2C(C(=O)O)=C(SCCNC=N)C[C@H]12 [IMIPENEM ANHYDROUS]
[1]
  MIC: 0.12 µg/mL (≈ 0.401 µM)
[2]
  MIC: 1 µg/mL (≈ 3.34 µM)
[3]
  MIC: 1 µg/mL (≈ 3.34 µM)

## CO[C@@]1(NC(=O)Cc2cccs2)C(=O)N2C(C(=O)O)=C(COC(N)=O)CS[C@@H]21 [CEFOXITIN]
[1]
  MIC: 8 µg/mL (≈ 18.7 µM)
[2]
  MIC: 128 µg/mL (≈ 299 µM)
[4]
  MIC: 8 µg/mL (≈ 18.7 µM)
[5]
  MIC: 8 µg/mL (≈ 18.7 µM)
[3]
  MIC: 128 µg/mL (≈ 299 µM)

## CC(=O)OCC1=C(C(=O)O)N2C(=O)[C@@H](NC(=O)Cc3cccs3)[C@H]2SC1 [CEPHALOTHIN]
[1]
  MIC: 16 µg/mL (≈ 40.4 µM)
[2]
  MIC: 256 µg/mL (≈ 646 µM)
[4]
  MIC: 16 µg/mL (≈ 40.4 µM)
[3]
  MIC: 256 µg/mL (≈ 646 µM)

## CO/N=C(\C(=O)N[C@@H]1C(=O)N2C(C(=O)O)=C(CSc3nc(=O)c(O)nn3C)CS[C@H]12)c1csc(N)n1 [CEFTRIAXONE]
[1]
  MIC: 0.12 µg/mL (≈ 0.216 µM)
[2]
  MIC: 4 µg/mL (≈ 7.21 µM)
[4]
  MIC: 0.12 µg/mL (≈ 0.216 µM)
[5]
  MIC: 0.12 µg/mL (≈ 0.216 µM)
[3]
  MIC: 4 µg/mL (≈ 7.21 µM)

## CO/N=C(\C(=O)N[C@@H]1C(=O)N2C(C(=O)O)=C(COC(N)=O)CS[C@H]12)c1ccco1 [CEFUROXIME]
[1]
  MIC: 8 µg/mL (≈ 18.9 µM)
[2]
  MIC: 256 µg/mL (≈ 603 µM)
[4]
  MIC: 8 µg/mL (≈ 18.9 µM)
[5]
  MIC: 8 µg/mL (≈ 18.9 µM)
[3]
  MIC: 256 µg/mL (≈ 603 µM)

## C[C@@H](O)[C@H]1C(=O)N2C(C(=O)O)=C(S[C@@H]3CN[C@H](C(=O)Nc4cccc(C(=O)O)c4)C3)[C@H](C)[C@H]12
[1]
  MIC: ≤ 0.03 µg/mL
[2]
  MIC: 0.5 µg/mL (≈ 1.05 µM)
[4]
  MIC: ≤ 0.03 µg/mL
[5]
  MIC: ≤ 0.03 µg/mL
[3]
  MIC: 0.5 µg/mL (≈ 1.05 µM)

## CC1(C)S[C@@H]2[C@H](NC(=O)[C@H](N)c3ccccc3)C(=O)N2[C@H]1C(=O)O [AMPICILLIN]
[6]
  MIC: ≤ 4 µg/mL
[7]
  MIC: ≤ 4 µg/mL
[8]
  MIC: ≥ 32 µg/mL
[9]
  MIC: 8 µg/mL (≈ 22.9 µM)
[10]
  MIC: ≥ 32 µg/mL
[11]
  MIC: 8 µg/mL (≈ 22.9 µM)
[12]
  MIC: ≤ 4 µg/mL
[13]
  MIC: ≥ 32 µg/mL
[14]
  MIC: ≥ 32 µg/mL
[15]
  MIC: ≥ 32 µg/mL
[16]
  MIC: ≤ 4 µg/mL
[17]
  MIC: ≥ 32 µg/mL
[18]
  MIC: ≤ 4 µg/mL
[19]
  MIC: ≤ 4 µg/mL
[20]
  MIC: ≤ 4 µg/mL
[21]
  MIC: ≤ 4 µg/mL
[22]
  MIC: ≥ 32 µg/mL
[23]
  MIC: ≤ 4 µg/mL
[24]
  MIC: 8 µg/mL (≈ 22.9 µM)
[25]
  MIC: ≤ 4 µg/mL
[26]
  MIC: ≤ 4 µg/mL
[27]
  MIC: 8 µg/mL (≈ 22.9 µM)
[28]
  MIC: ≤ 4 µg/mL
[29]
  MIC: ≤ 4 µg/mL
[30]
  MIC: ≥ 32 µg/mL
[31]
  MIC: ≥ 32 µg/mL
[32]
  MIC: ≥ 32 µg/mL
[2]
  MIC: 64 µg/mL (≈ 183 µM)
[33]
  MIC: ≥ 32 µg/mL
[34]
  MIC: ≤ 4 µg/mL
[35]
  MIC: ≤ 4 µg/mL
[5]
  MIC: 8 µg/mL (≈ 22.9 µM)
[3]
  MIC: 64 µg/mL (≈ 183 µM)

## C[C@H]1[C@H](NC(=O)/C(=N\OC(C)(C)C(=O)O)c2csc(N)n2)C(=O)N1S(=O)(=O)O [AZTREONAM]
[1]
  MIC: 0.12 µg/mL (≈ 0.276 µM)
[2]
  MIC: 0.12 µg/mL (≈ 0.276 µM)
[3]
  MIC: 0.12 µg/mL (≈ 0.276 µM)

## CO/N=C(\C(=O)N[C@@H]1C(=O)N2C(C(=O)O)=C(COC(C)=O)CS[C@H]12)c1csc(N)n1 [CEFOTAXIME]
[1]
  MIC: 0.12 µg/mL (≈ 0.263 µM)
[2]
  MIC: > 32 µg/mL
[4]
  MIC: 0.12 µg/mL (≈ 0.263 µM)
[5]
  MIC: 0.12 µg/mL (≈ 0.263 µM)
[3]
  MIC: > 32 µg/mL

## C[C@@H](O)[C@H]1C(=O)N2C(C(=O)O)=C(S[C@@H]3CN[C@H](C(=O)N(C)C)C3)[C@H](C)[C@H]12 [MEROPENEM]
[1]
  MIC: ≤ 0.03 µg/mL
[2]
  MIC: 0.5 µg/mL (≈ 1.3 µM)
[4]
  MIC: ≤ 0.03 µg/mL
[5]
  MIC: ≤ 0.03 µg/mL
[3]
  MIC: 0.5 µg/mL (≈ 1.3 µM)

## CC(C)(O/N=C(\C(=O)N[C@@H]1C(=O)N2C(C(=O)[O-])=C(C[n+]3ccccc3)CS[C@H]12)c1csc(N)n1)C(=O)O [CEFTAZIDIME]
[1]
  MIC: 0.12 µg/mL (≈ 0.22 µM)
[2]
  MIC: 2 µg/mL (≈ 3.66 µM)
[4]
  MIC: 0.12 µg/mL (≈ 0.22 µM)
[5]
  MIC: 0.12 µg/mL (≈ 0.22 µM)
[3]
  MIC: 2 µg/mL (≈ 3.66 µM)

## CCN1CCN(C(=O)N[C@@H](C(=O)N[C@@H]2C(=O)N3[C@@H]2SC(C)(C)[C@@H]3C(=O)O)c2ccccc2)C(=O)C1=O [PIPERACILLIN]
[1]
  MIC: 0.5 µg/mL (≈ 0.966 µM)
[2]
  MIC: 8 µg/mL (≈ 15.5 µM)
[4]
  MIC: 0.5 µg/mL (≈ 0.966 µM)
[5]
  MIC: 0.5 µg/mL (≈ 0.966 µM)
[3]
  MIC: 8 µg/mL (≈ 15.5 µM)
